According to article PMC2193294 (The Journal of Experimental Medicine, 2001):
Values belong to the compound of their own block, whether it stands above or below them.

Tests used:
activated platelets = settings: cited from earlier work
[1] = cited from earlier work
platelet aggregation = settings: high fluid shear; cited from earlier work
vWF [2] = settings: cited from earlier work
vWF [3] = assay: Formation of new thiols in vWF; type: biochemical, human
vWF [4] = assay: vWF reductase activity: collagen binding activity / vWF antigen ratio in vitro; type: biochemical, human
Method in brief: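 Plasma from a TTP patient (plasmapheresis; centrifuged 2,000 g, 20 min, 4°C) was used at 10 μl with 90 μl Hepes-buffered saline containing 1 mM CaCl2. The buffer held purified human platelet TSP-1 (0.001–100 μg/ml; purified in 0.1 or 2 mM CaCl2 buffers, quantified by A280) or HMEC-1 conditioned medium. Incubation was 1 or 24 h at 37°C. Aliquots were diluted 10-fold and assayed for collagen binding and vWF antigen, giving a ratio. Triplicates, mean and SD.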

vWF [5] = assay: Binding of TSP-1 to vWF; parameters: species or system human
Method in brief: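 vWF (5 μg/ml in 0.1 M NaHCO3, pH 8.3) adsorbed to wells overnight at 4°C, then blocked with 2% BSA in HBS (90 min, 37°C). Control wells were BSA-blocked only, with 10 μg/ml TSP-1. TSP-1 (0–10 μg/ml) in Hepes/NaCl/1 mM CaCl2/1 mM MgCl2, pH 7.4, with 0, 5 or 20 mM NEM, 30 min RT with shaking. Wells washed with 1 M NaCl buffer. Detection: anti-TSP-1 mAb HB8432 (10 μg/ml), then peroxidase anti-mouse (1:1,000). Triplicates, mean and SD.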

[6] = Plasma concentration of human TSP-1 in mice after injection; type: in vivo; settings: Balb c mice, 1 mg/kg i.p., 24 h after injection, TSP-1 ELISA
Method in brief: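 Balb c mice (7–9 wk; 2 male, 2 female per group) received purified human platelet TSP-1 at 1 mg/kg as a 0.1 ml i.p. injection. EDTA blood was taken by cardiac puncture 24 h later. Human TSP-1 was measured by sandwich ELISA: HB8432 capture (5 μg/ml, pH 9.6, overnight at 4°C), BSA block, diluted plasma 30 min RT, biotin-HB8432 (5 μg/ml), then StreptABComplex/HRP (1:100). Standards were TSP-1-depleted plasma spiked with platelet TSP-1; the assay was linear over 1–100 ng/ml.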

plasma vWF = assay: Reduction in average multimer size of plasma vWF in mice; type: in vivo; settings: Balb c mice, 1 mg/kg i.p., 24 h, P < 0.05
Method in brief: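 Balb c mice aged 7–9 wk, n = 4 per group with 2 male and 2 female each, were given buffer vehicle or purified human platelet TSP-1 at 1 mg/kg as a 0.1 ml i.p. injection. After 24 h, EDTA plasma was collected by cardiac puncture. Plasma was assayed in triplicate for vWF collagen binding activity and vWF antigen, using anti-rat vWF polyclonal antibodies. Multimer size was expressed as the collagen binding/antigen ratio.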

vWF [7] = type: biochemical, human
collagen = settings: cited from earlier work

Compound: large vWF multimers: large multimers of von Willebrand factor
affinity for activated platelets vs monomeric fragments (activated platelets): ~100 fold
affinity for activated platelets vs small multimers (activated platelets): up to 10 fold
ristocetin cofactor activity per unit antigen vs small multimers [1]: considerably higher

Compound: unusually large vWF multimers: unusually large vWF multimers secreted by endothelial cells
induction of platelet aggregation vs largest plasma forms (platelet aggregation): more effective

Compound: O=C(O)CN(CCN(CC(=O)O)CC(=O)O)CC(=O)O [EDTA, reference compound]
effect of EDTA on vWF reductase activity in endothelial cell–conditioned medium (vWF [2]): inhibited
effect of EDTA on TSP-1–facilitated formation of free thiols in vWF (vWF [3]; not shown): ablated TSP-1–facilitated formation of free thiols in vWF
effect of EDTA (chelation of Ca2+) on vWF reductase activity of TSP-1 (vWF [4]; not shown): ablated the vWF reductase activity of TSP-1

binding of TSP-1 to wells not coated with vWF (vWF [5]; 10 μg/ml TSP-1, BSA-blocked wells): no binding
dependence of TSP-1–mediated reduction in vWF multimer size (vWF [4]; TTP1 plasma, TSP-1 0.001 to 100 μg/ml, 1 or 24 h, 37°C): concentration and time dependent
optimal TSP-1 concentration for reduction of vWF in 1 h (vWF [4]; purified TSP-1, ∼1 μg/ml plasma vWF, 1 h): ~0.1 µg/mL
optimal TSP-1 concentration for reduction of vWF in 24 h (vWF [4]; purified TSP-1, ∼1 μg/ml plasma vWF, 24 h): ~0.01 µg/mL
Compound: thrombospondin-1 [TSP-1]
concentration of human TSP-1 in mouse plasma [6]: ~1000 ng/mL
average multimer size of plasma vWF vs buffer vehicle (plasma vWF): significantly lower
average multimer size of plasma vWF (vWF [7]; TSP-1 added to TTP2 and TTP3 patient plasmas (not shown)): reduced the average multimer size of the plasma vWF
very large vWF multimers (vWF [7]; TTP1 patient plasma, 1 h, 37°C, 1% agarose gel): the very large multimers were lost
dependence of MPB incorporation on TSP-1 concentration (vWF [3]; TSP-1 0.01 to 100 μg/ml, 60 min, 37°C): the incorporation increased with increasing TSP-1 concentration
formation of new thiols in vWF (MPB incorporation) (vWF [3]; purified human vWF 2 μg/ml, 60 min, 37°C, TSP-1 0.01 to 100 μg/ml or HMEC-1–conditioned medium, MPB 100 μM): resulted in incorporation of MPB into vWF
vWF reducing activity of three different preparations of platelet TSP-1 (vWF [4]; not shown): had the same vWF reducing activity

Compound: multimeric vWF: multimeric von Willebrand factor
collagen binding affinity vs monomeric vWF fragments (collagen): ~100 fold

Compound: CCN1C(=O)C=CC1=O [NEM, N-ethylmaleimide, reference compound]
TSP-1/vWF complex formation vs NEM concentration (vWF [5]; NEM 0, 5, 20 mM, 30 min, room temperature): Complex formation increased with increasing NEM concentration
